Results as given in ChEMBL document CHEMBL1145962, “Structure-based de novo design, synthesis, and biological evaluation of non-azole inhibitors specific for lanosterol 14alpha-demethylase of fungi” (2003).
≈ marks a conversion by molar mass, not a printed value.

Tests used:
Assay type in all cases: functional
[1] = test system: Aspergillus fumigatus; test: In vitro antifungal activity against Aspergillus fumigatus
Outline: (§1)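 Filamentous fungi were tested by NCCLS microdilution in RPMI 1640 buffered with 0.165 M MOPS. DMSO-dissolved compounds were serially diluted in medium. MIC was read at 7 days as the lowest concentration with turbidity at ≤80% inhibition versus the drug-free control.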

[2] = test system: Candida albicans; test: In vitro antifungal activity against Candida albicans
Outline: (§2)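 NCCLS broth serial dilution in 96-well plates with RPMI 1640 buffered with 0.165 M MOPS. Compounds were dissolved in DMSO and diluted in medium. Yeasts were incubated at 35 °C and read at 24 h. MIC is the lowest concentration giving turbidity at ≤80% inhibition versus the growth control.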

[3] = test system: Candida parapsilosis; test: In vitro antifungal activity against Candida parapsilosis; conditions: Lodderomyces parapsilosis; outline: as §2
[4] = test system: Cryptococcus neoformans; test: In vitro antifungal activity against Cryptococcus neoformans
Outline: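 Microdilution MIC per NCCLS in MOPS (0.165 M)-buffered RPMI 1640. DMSO solutions were serially diluted in growth medium. Incubated at 35 °C as a yeast, with growth read at 72 h.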

[5] = test system: Fonsecaea pedrosoi; test: In vitro antifungal activity against Fonsecaea pedrosoi; outline: as §1
[6] = test system: Microsporum canis; test: In vitro antifungal activity against Microsporum canis
Outline: (§3)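 Dermatophytes tested by NCCLS serial dilution in 96-well plates, in RPMI 1640 with 0.165 M MOPS. Compounds were prepared in DMSO and diluted in medium. Incubation was at 28 °C with reading at 7 days. MIC is the lowest concentration giving turbidity at ≤80% inhibition of control growth.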

[7] = test system: Sporothrix schenckii; test: In vitro antifungal activity against Sporothrix schenck ii; outline: as §1
[8] = test system: Trichophyton rubrum; test: In vitro antifungal activity against Trichophyton rubrum; outline: as §3

Row | Structure (SMILES) | MIC [1] | MIC [2] | MIC [3] | MIC [4] | MIC [5] | MIC [6] | MIC [7] | MIC [8]
1 | CCCCCCCC1(C)C/C(=N/O)c2ccc(O)cc2O1 (stereo not drawn) | 10 µg/mL (≈ 34.3 µM) | 40 µg/mL (≈ 137 µM) | 20 µg/mL (≈ 68.6 µM) | 20 µg/mL (≈ 68.6 µM) | 40 µg/mL (≈ 137 µM) | 0.625 µg/mL (≈ 2.14 µM) | 10 µg/mL (≈ 34.3 µM) | 2.5 µg/mL (≈ 8.58 µM)
2 | COc1ccc2c(c1)OC(C)(CCC=C(C)C)CC2=O (stereo not drawn) | 160 µg/mL (≈ 583 µM) | > 320 µg/mL | > 320 µg/mL | > 320 µg/mL | > 320 µg/mL | 80 µg/mL (≈ 292 µM) | 320 µg/mL (≈ 1170 µM) | > 320 µg/mL
3 | COc1ccc2c(c1)OC(C)(CCC=C(C)C)CC2O (stereo not drawn) | 160 µg/mL (≈ 579 µM) | > 320 µg/mL | 160 µg/mL (≈ 579 µM) | 160 µg/mL (≈ 579 µM) | 320 µg/mL (≈ 1160 µM) | 160 µg/mL (≈ 579 µM) | 320 µg/mL (≈ 1160 µM) | 160 µg/mL (≈ 579 µM)
4 | CCCCCCCCCC1(C)CC(=O)c2ccc(O)cc2O1 (stereo not drawn) | 80 µg/mL (≈ 263 µM) | > 320 µg/mL | > 320 µg/mL | > 320 µg/mL | > 320 µg/mL | 80 µg/mL (≈ 263 µM) | > 320 µg/mL | > 320 µg/mL
5 | COc1ccc2c(c1)OC(C)(CCC=C(C)C)C=C2 (stereo not drawn) | > 320 µg/mL | > 320 µg/mL | > 320 µg/mL | > 320 µg/mL | > 320 µg/mL | 80 µg/mL (≈ 310 µM) | 320 µg/mL (≈ 1240 µM) | 40 µg/mL (≈ 155 µM)
6 | OC(Cn1cncn1)(Cn1cncn1)c1ccc(F)cc1F [FLUCONAZOLE] | 16 µg/mL (≈ 52.2 µM) | 4 µg/mL (≈ 13.1 µM) | 8 µg/mL (≈ 26.1 µM) | 32 µg/mL (≈ 104 µM) | 64 µg/mL (≈ 209 µM) | 0.5 µg/mL (≈ 1.63 µM) | 0.25 µg/mL (≈ 0.816 µM) | 0.5 µg/mL (≈ 1.63 µM)
7 | CCCCCC1(C)CC(=O)c2ccc(OC)cc2O1 (stereo not drawn) | 160 µg/mL (≈ 610 µM) | > 320 µg/mL | > 320 µg/mL | > 320 µg/mL | > 320 µg/mL | 80 µg/mL (≈ 305 µM) | > 320 µg/mL | > 320 µg/mL
8 | CCCCCC1(C)C/C(=N/O)c2ccc(O)cc2O1 (stereo not drawn) | 80 µg/mL (≈ 304 µM) | 160 µg/mL (≈ 608 µM) | 40 µg/mL (≈ 152 µM) | 40 µg/mL (≈ 152 µM) | 40 µg/mL (≈ 152 µM) | 5 µg/mL (≈ 19 µM) | 40 µg/mL (≈ 152 µM) | 5 µg/mL (≈ 19 µM)
9 | CCCCCCCC1(C)CC(=O)c2ccc(OC)cc2O1 (stereo not drawn) | > 320 µg/mL | > 320 µg/mL | 320 µg/mL (≈ 1100 µM) | > 320 µg/mL | > 320 µg/mL | 40 µg/mL (≈ 138 µM) | 40 µg/mL (≈ 138 µM) | 320 µg/mL (≈ 1100 µM)
10 | CC(C)CC1(C)CC(=O)c2ccc(O)cc2O1 (stereo not drawn) | 160 µg/mL (≈ 683 µM) | > 320 µg/mL | 320 µg/mL (≈ 1370 µM) | 320 µg/mL (≈ 1370 µM) | 160 µg/mL (≈ 683 µM) | 40 µg/mL (≈ 171 µM) | 320 µg/mL (≈ 1370 µM) | 160 µg/mL (≈ 683 µM)
11 | CCCCCCCC1(C)CC(=O)c2ccc(O)cc2O1 (stereo not drawn) | 160 µg/mL (≈ 579 µM) | 160 µg/mL (≈ 579 µM) | 160 µg/mL (≈ 579 µM) | 80 µg/mL (≈ 289 µM) | 80 µg/mL (≈ 289 µM) | 80 µg/mL (≈ 289 µM) | 40 µg/mL (≈ 145 µM) | 40 µg/mL (≈ 145 µM)
12 | CCCCCCCC1(C)C=Cc2ccc(OC)cc2O1 (stereo not drawn) | > 320 µg/mL | > 320 µg/mL | > 320 µg/mL | > 320 µg/mL | > 320 µg/mL | 320 µg/mL (≈ 1170 µM) | > 320 µg/mL | > 320 µg/mL
13 | CCCCCC1(C)CC(O)c2ccc(O)cc2O1 (stereo not drawn) | 80 µg/mL (≈ 320 µM) | 160 µg/mL (≈ 639 µM) | 40 µg/mL (≈ 160 µM) | 80 µg/mL (≈ 320 µM) | 40 µg/mL (≈ 160 µM) | 10 µg/mL (≈ 39.9 µM) | 20 µg/mL (≈ 79.9 µM) | 20 µg/mL (≈ 79.9 µM)
14 | CCCCCC1(C)C=Cc2ccc(OC)cc2O1 (stereo not drawn) | > 320 µg/mL | > 320 µg/mL | > 320 µg/mL | 320 µg/mL (≈ 1300 µM) | > 320 µg/mL | 320 µg/mL (≈ 1300 µM) | > 320 µg/mL | > 320 µg/mL
15 | CC(C)=CCCC1(C)C/C(=N/O)c2ccc(O)cc2O1 (stereo not drawn) | 40 µg/mL (≈ 145 µM) | 80 µg/mL (≈ 291 µM) | 40 µg/mL (≈ 145 µM) | 40 µg/mL (≈ 145 µM) | 20 µg/mL (≈ 72.6 µM) | 2.5 µg/mL (≈ 9.08 µM) | 40 µg/mL (≈ 145 µM) | 5 µg/mL (≈ 18.2 µM)
16 | CCCCCCCC1(C)CC(O)c2ccc(O)cc2O1 (stereo not drawn) | 80 µg/mL (≈ 287 µM) | 40 µg/mL (≈ 144 µM) | 20 µg/mL (≈ 71.8 µM) | 40 µg/mL (≈ 144 µM) | 80 µg/mL (≈ 287 µM) | 2.5 µg/mL (≈ 8.98 µM) | 40 µg/mL (≈ 144 µM) | 20 µg/mL (≈ 71.8 µM)
17 | CCCCCC1(C)CC(O)c2ccc(OC)cc2O1 (stereo not drawn) | 80 µg/mL (≈ 303 µM) | 320 µg/mL (≈ 1210 µM) | 160 µg/mL (≈ 605 µM) | 160 µg/mL (≈ 605 µM) | > 320 µg/mL | 20 µg/mL (≈ 75.7 µM) | > 320 µg/mL | 20 µg/mL (≈ 75.7 µM)
18 | CCCCCC1(C)CC(=O)c2ccc(O)cc2O1 (stereo not drawn) | 160 µg/mL (≈ 644 µM) | 320 µg/mL (≈ 1290 µM) | 160 µg/mL (≈ 644 µM) | 160 µg/mL (≈ 644 µM) | 80 µg/mL (≈ 322 µM) | 40 µg/mL (≈ 161 µM) | 80 µg/mL (≈ 322 µM) | 20 µg/mL (≈ 80.5 µM)
19 | CC(C)=CCCC1(C)CC(O)c2ccc(O)cc2O1 (stereo not drawn) | 160 µg/mL (≈ 610 µM) | 80 µg/mL (≈ 305 µM) | 80 µg/mL (≈ 305 µM) | 160 µg/mL (≈ 610 µM) | 160 µg/mL (≈ 610 µM) | 10 µg/mL (≈ 38.1 µM) | 80 µg/mL (≈ 305 µM) | 80 µg/mL (≈ 305 µM)
20 | CCCCCCCC1(C)CC(O)c2ccc(OC)cc2O1 (stereo not drawn) | 80 µg/mL (≈ 274 µM) | 320 µg/mL (≈ 1090 µM) | 160 µg/mL (≈ 547 µM) | 80 µg/mL (≈ 274 µM) | 160 µg/mL (≈ 547 µM) | 80 µg/mL (≈ 274 µM) | 40 µg/mL (≈ 137 µM) | 80 µg/mL (≈ 274 µM)
21 | CC(C)=CCCC1(C)CC(=O)c2ccc(O)cc2O1 (stereo not drawn) | 80 µg/mL (≈ 307 µM) | 160 µg/mL (≈ 615 µM) | 80 µg/mL (≈ 307 µM) | 160 µg/mL (≈ 615 µM) | 160 µg/mL (≈ 615 µM) | 40 µg/mL (≈ 154 µM) | 160 µg/mL (≈ 615 µM) | 80 µg/mL (≈ 307 µM)
